ChEMBL document CHEMBL2346527, “Kinase scaffold repurposing for neglected disease drug discovery: discovery of an efficacious, lapatinib-derived lead compound for trypanosomiasis” (J Med Chem, 2013)

Experiments:
[1] = system: Trypanosoma brucei brucei; test: Antitrypanosomal activity against bloodstream form Trypanosoma brucei brucei Lister 427 after 48 hrs by hemocytometer; type: functional, organism-based; settings: Lister 427, 48 h
Summary of the method: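 Bloodstream Lister 427 cells were seeded at 2 × 10^3 cells/ml in HMI-9 medium and given drug from 200X DMSO stocks, with DMSO as control. Three independent experiments, each dose in duplicate (n = 6).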

HepG2 = test: Cytotoxicity against human HepG2 cells after 48 hrs by MTT assay; type: cell-based; settings: HepG2, 48 h
Summary of the method: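 HepG2 cytotoxicity was read by an MTT assay adapted to 384-well format. IC50 was fitted by nonlinear regression (sigmoidal dose-response, variable slope).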

| SMILES | EC50 [1] [µM] | IC50 (HepG2) [µM] |
| --- | --- | --- |
| CCNC(=O)c1ccc(-c2ccc3ncnc(Nc4ccc(OCc5cccc(F)c5)c(Cl)c4)c3c2)cc1F | 3.85 | – |
| Fc1cccc(COc2ccc(Nc3ncnc4ccc(-c5cccc(CN6CCCCC6)c5)cc34)cc2Cl)c1 | 0.65 | – |
| Fc1cccc(COc2ccc(Nc3ncnc4ccc(-c5ccc(N6CCCCC6)cc5)cc34)cc2Cl)c1 | 0.38 | – |
| COc1cc(Nc2ncnc3ccc(-c4ccc(S(=O)(=O)N5CCOCC5)cc4)cc23)ccc1OCc1cccc(F)c1 | 1.88 | > 15 |
| Fc1cccc(COc2ccc(Nc3ncnc4ccc(-c5cc6ccccc6s5)cc34)cc2Cl)c1 | 5.98 | – |
| O=S(=O)(c1ccc(-c2ccc3ncnc(Nc4ccc(OCc5cccc(F)c5)c(Cl)c4)c3c2)cc1)N1CCNCC1 | 0.28 | 3.32 |
| O=S(=O)(c1ccc(-c2ccc3ncnc(Nc4ccc(OCc5cccc(Cl)c5)c(Cl)c4)c3c2)cc1)N1CCOCC1 | 0.66 | > 15 |
| O=S(=O)(c1ccc(-c2ccc3ncnc(Nc4ccc(OCc5cccc(F)c5)c(Cl)c4)c3c2)cc1)N1CCCC1 | 0.35 | > 15 |
| Fc1cccc(COc2ccc(Nc3ncnc4ccc(-c5cccc(CN6CCOCC6)c5)cc34)cc2Cl)c1 | 0.36 | – |
| CC(C)(C)NS(=O)(=O)c1ccccc1-c1ccc2ncnc(Nc3ccc(OCc4cccc(F)c4)c(Cl)c3)c2c1 | 4.66 | – |
| CS(=O)(=O)CCN(CC#N)Cc1ccc(-c2ccc3ncnc(Nc4ccc(OCc5cccc(F)c5)c(Cl)c4)c3c2)o1 [GW616030X] | 0.52 | – |
| c1ccc(Nc2ncnc3ccc(-c4cccc(N5CCOCC5)c4)cc23)cc1 | 11 | 7.02 |
| O=S(=O)(c1ccc(-c2ccc3ncnc(Nc4ccc(OCc5ccccc5F)c(Cl)c4)c3c2)cc1)N1CCOCC1 | 1.65 | > 15 |
| O=S(=O)(c1ccc(-c2ccc3ncnc(Nc4ccc(OCc5cccc(F)c5)c(Cl)c4)c3c2)cc1)N1CCOCC1 | 1.39 | > 15 |
| O=S(=O)(c1ccc(-c2ccc3ncnc(Nc4ccc(OCc5ccc(C(F)(F)F)c(F)c5)c(Cl)c4)c3c2)cc1)N1CCOCC1 | 0.54 | > 15 |
| O=S(=O)(c1cccc(-c2ccc3ncnc(Nc4ccc(OCc5cccc(F)c5)c(Cl)c4)c3c2)c1)N1CCCCC1 | 0.46 | > 15 |
| O=S(=O)(c1ccc(-c2ccc3ncnc(Nc4ccc(O)c(Cl)c4)c3c2)cc1)N1CCOCC1 | 1.06 | > 15 |
| Fc1cccc(COc2ccc(Nc3ncnc4ccc(-c5ccccc5Oc5ccccc5)cc34)cc2Cl)c1 | 5.3 | – |
| O=S1(=O)CCN(Cc2ccc(-c3ccc4ncnc(Nc5ccc(OCc6ccccc6)c(Cl)c5)c4c3)o2)CC1 | 0.41 | – |
| CN1CCN(S(=O)(=O)c2ccc(-c3ccc4ncnc(Nc5ccc(OCc6cccc(F)c6)c(Cl)c5)c4c3)cc2)CC1 | 0.53 | > 15 |
| O=S(=O)(c1ccc(-c2ccc3ncnc(Nc4ccccc4)c3c2)cc1)N1CCOCC1 | 1.44 | > 3 |

| SMILES | EC50 [1] [µM] | IC50 (HepG2) [µM] |
| --- | --- | --- |
| Cc1nnc(-c2cccc(-c3ccc4ncnc(Nc5ccc(OCc6cccc(F)c6)c(Cl)c5)c4c3)c2)o1 | 4.21 | – |
| CS(=O)(=O)CCNCc1ccc(-c2ccc3ncnc(Nc4ccc(OCc5ccccc5)c(Br)c4)c3c2)o1 | 0.56 | – |
| CCCS(=O)(=O)CCNCc1ccc(-c2ccc3ncnc(Nc4ccc(OCc5cccc(F)c5)c(Cl)c4)c3c2)o1 | 0.43 | – |
| Fc1cccc(COc2ccc(Nc3ncnc4ccc(-c5cccc(N6CCCCC6)c5)cc34)cc2Cl)c1 | 0.76 | > 15 |
| O=S(=O)(c1cccc(-c2ccc3ncnc(Nc4ccc(OCc5cccc(F)c5)c(Cl)c4)c3c2)c1)N1CCCC1 | 0.25 | > 15 |
| COc1cccc(COc2ccc(Nc3ncnc4ccc(-c5ccc(S(=O)(=O)N6CCOCC6)cc5)cc34)cc2Cl)c1 | 1.43 | > 15 |
| Fc1cccc(COc2ccc(Nc3ncnc4ccc(-c5cccc6ncccc56)cc34)cc2Cl)c1 | 4.53 | – |
| O=S(=O)(c1ccc(-c2ccc3ncnc(Nc4ccc(OCc5cccc(F)c5F)c(Cl)c4)c3c2)cc1)N1CCOCC1 | 0.82 | > 15 |
| CC1(C)OB(O)c2cc(NC(=O)c3ccc(F)cc3C(F)(F)F)ccc21 [ACOZIBOROLE] | 0.794 | – |
| CN1CCCN(S(=O)(=O)c2ccc(-c3ccc4ncnc(Nc5ccc(OCc6cccc(F)c6)c(Cl)c5)c4c3)cc2)CC1 | 0.81 | 1.81 |
| Cc1ccc(Nc2ncnc3ccc(-c4ccc(S(=O)(=O)N5CCOCC5)cc4)cc23)cc1 | 1.15 | > 15 |
| Nc1nc(N)nc(Nc2ccc([As]3SCC(CO)S3)cc2)n1 (configuration not stated) [MELARSOPROL] | 0.0063 | – |
| O=C(c1ccc(-c2ccc3ncnc(Nc4ccc(OCc5cccc(F)c5)c(Cl)c4)c3c2)cc1)N1CCCCC1 | 0.94 | – |
| NCCCC(N)(C(=O)O)C(F)F (configuration not stated) [EFLORNITHINE] | 16.4 | – |
| Fc1cccc(COc2ccc(Nc3ncnc4ccc(-c5ccc(CN6CCCCC6)cc5)cc34)cc2Cl)c1 | 1.5 | – |
| O=S(=O)(CCSCc1ccc(-c2ccc3ncnc(Nc4ccc(OCc5cccc(F)c5)c(Cl)c4)c3c2)o1)c1ccccc1 | 0.55 | – |
| O=S(=O)(c1cccc(-c2ccc3ncnc(Nc4ccc(OCc5cccc(F)c5)c(Cl)c4)c3c2)c1)N1CCOCC1 | – | > 15 |
| CS(=O)(=O)CCN(Cc1ccccc1)Cc1ccc(-c2ccc3ncnc(Nc4ccc(OCc5cccc(F)c5)c(Cl)c4)c3c2)o1 | 1.51 | – |
| CS(=O)(=O)c1ccc(-c2ccc3ncnc(Nc4ccc(OCc5cccc(F)c5)c(Cl)c4)c3c2)cc1 | 0.9 | > 15 |
| Cc1ccc(-c2ccc3ncnc(Nc4ccc(OCc5cccc(F)c5)c(Cl)c4)c3c2)c2ccccc12 | 2.27 | – |
| Fc1cccc(COc2ccc(Nc3ncnc4ccc(-c5ccc(N6CCOCC6)cc5)cc34)cc2Cl)c1 | 1.91 | 9.6 |

| SMILES | EC50 [1] [µM] | IC50 (HepG2) [µM] |
| --- | --- | --- |
| CS(=O)(=O)c1cccc(-c2ccc3ncnc(Nc4ccc(OCc5cccc(F)c5)c(Cl)c4)c3c2)c1 | 3.21 | > 15 |
| O=S(=O)(c1ccc(-c2ccc3ncnc(Nc4ccc(OCc5cccc(Br)c5)c(Cl)c4)c3c2)cc1)N1CCOCC1 | 0.68 | > 15 |
| COc1ccc(Nc2ncnc3ccc(-c4ccc(S(=O)(=O)N5CCOCC5)cc4)cc23)cc1Cl | 0.82 | > 15 |
| O=S(=O)(c1ccc(-c2ccc3ncnc(Nc4ccc(OCc5ccccc5)c(Cl)c4)c3c2)cc1)N1CCOCC1 | 1.35 | > 15 |
| N=C(N)c1ccc(OCCCCCOc2ccc(C(=N)N)cc2)cc1 [PENTAMIDINE] | 0.0035 | – |
| CC(C)S(=O)(=O)CCNCc1ccc(-c2ccc3ncnc(Nc4ccc(OCc5cccc(F)c5)c(Cl)c4)c3c2)o1 | 0.48 | – |
| O=S(=O)(c1ccc(-c2ccc3ncnc(Nc4ccc(OCc5cccc(F)c5)cc4)c3c2)cc1)N1CCOCC1 | 0.65 | > 15 |
| O=C(c1cccc(-c2ccc3ncnc(Nc4ccc(OCc5cccc(F)c5)c(Cl)c4)c3c2)c1)N1CCCCC1 | 0.14 | > 6 |
| O=C(c1ccc(-c2ccc3ncnc(Nc4ccc(OCc5cccc(F)c5)c(Cl)c4)c3c2)cc1)N1CCOCC1 | 1.21 | – |
| Clc1cc(Nc2ncnc3ccc(-c4cccc(N5CCOCC5)c4)cc23)ccc1OCc1ccccc1 | 0.23 | > 20 |
| c1ccc(COc2ccc(Nc3ncnc4ccc(-c5cccc(N6CCOCC6)c5)cc34)cc2)cc1 | 0.18 | > 20 |
| O=C(c1cccc(-c2ccc3ncnc(Nc4ccc(OCc5cccc(F)c5)c(Cl)c4)c3c2)c1)N1CCOCC1 | 0.55 | – |
| CN(C)S(=O)(=O)c1ccccc1-c1ccc2ncnc(Nc3ccc(OCc4cccc(F)c4)c(Cl)c3)c2c1 | 1.04 | > 15 |
| O=C(NC1CC1)c1cccc(-c2ccc3ncnc(Nc4ccc(OCc5cccc(F)c5)c(Cl)c4)c3c2)c1 | 4.5 | – |
| Fc1cccc(COc2ccc(Nc3ncnc4ccc(-c5ccc(CN6CCOCC6)cc5)cc34)cc2Cl)c1 | 0.99 | 12.9 |
| O=S(=O)(c1ccc(-c2ccc3ncnc(Nc4ccc(OCc5cccc(F)c5)c(Cl)c4)c3c2)cc1)N1CCCCC1 | 0.32 | > 15 |
| O=c1[nH]cc(-c2ccc3ncnc(Nc4ccc(OCc5cccc(F)c5)c(Cl)c4)c3c2)c(=O)[nH]1 | 22.6 | – |
| O=S(=O)(c1ccc(-c2ccc3ncnc(Nc4ccc(OCc5cc(F)cc(F)c5F)c(Cl)c4)c3c2)cc1)N1CCOCC1 | 1.12 | > 3 |
| O=S(=O)(c1ccc(-c2ccc3ncnc(Nc4ccc(OCc5cccc(F)c5)c(Cl)c4)c3c2)cc1)N1CCSCC1 | 0.47 | > 15 |
| Oc1ccc(-c2ccc3ncnc(Nc4ccc(OCc5cccc(F)c5)c(Cl)c4)c3c2)cc1 | 6.45 | – |
| O=S(=O)(c1ccc(-c2ccc3ncnc(Nc4ccc(OCc5ccc(F)cc5)c(Cl)c4)c3c2)cc1)N1CCOCC1 | 1.34 | > 15 |
